According to ChEMBL document CHEMBL3779858, “Design, synthesis and Structure-activity relationship studies of new thiazole-based free fatty acid receptor 1 agonists for the treatment of type 2 diabetes” (Eur J Med Chem, 2016):
pEC50: −log10 of the molar value. Active and inactive are the calls of the source. No cut-off for these calls is given here.

How the values were obtained:
[1] = biological target: T1, Free fatty acid receptor 1 (Homo sapiens, UniProt O14842); experiment: Agonist activity at human FFA1 receptor expressed in CHO cells assessed as Ca2+ influx at 300 nM by FLIPR assay; assay type: functional, cell-based
Summary of the method: (§1)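 Human FFA1 stably expressed in CHO cells, seeded at 15K/well and grown 16 h at 37 °C, 5% CO2. Cells loaded 1 h at 37 °C with Fluo 4-AM (2.5 µg/mL), 2.5 mmol/L probenecid and 0.1% fatty acid-free BSA. Single screening concentration as listed. Ca2+ flux read on FLIPR Tetra and expressed as % of the 10 µM γ-linolenic acid response after vehicle subtraction. Mean of three independent experiments.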

[2] = biological target: T1, Free fatty acid receptor 1; experiment: Agonist activity at human FFA1 receptor expressed in CHO cells assessed as Ca2+ influx at 100 nM by FLIPR assay; assay type: functional, cell-based; summary of the method: as §1
Mus musculus [3] = experiment: Antidiabetic activity in overnight fasted ICR mouse assessed as decrease in blood glucose level at […], po administered 30 mins prior to glucose challenge measured after 15 to 120 mins by OGTT method; assay type: functional, organism-based; conditions: 38 umol/kg
Summary of the method: (§2)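 Male ICR mice, 10 weeks old, 18-22 g, fasted overnight (12 h), n = 6 per group. Single oral dose in 0.5% CMC-Na vehicle (10 mL/kg), […] for the reference compound (20 mg/kg) and for the test compounds. Oral glucose load (30%, 3 g/kg) given 30 min later. Tail blood glucose measured by test strip at -30, 0, 15, 30, 45, 60 and 120 min. AUC0-2h also derived. Mean ± SEM.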

Mus musculus [4] = experiment: Antidiabetic activity in overnight fasted ICR mouse assessed as decrease in blood glucose level at 20 mg/kg, po administered 30 mins prior to glucose challenge measured after 15 to 120 mins by OGTT method; assay type: functional, organism-based; summary of the method: as §2
Mus musculus [5] = experiment: Antihyperglycemic activity in overnight fasted STZ-induced type 2 dibetic C57BL/6 mouse assessed as decrease in blood glucose level at 20 mg/kg, po administered 30 mins prior to glucose challenge measured after 15 to 120 mins by OGTT method; assay type: functional, organism-based
Summary of the method: (§3)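 Male C57BL/6 mice fed a 45%-fat diet for 4 weeks, given STZ i.p. (80 mg/kg), then high-fat diet for 4 more weeks. Fasting glucose of 11.1 mmol/L or higher taken as diabetic. After a 12 h fast, n = 6 per group, with a normal-mouse control group. Oral dose in 0.5% CMC-Na, then oral glucose (20%, 2 g/kg) 30 min later. Strip glucose at -30 to 120 min.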

Mus musculus [6] = experiment: Hepatotoxicity in ICR mouse assessed as alanine aminotransferase levels in serum at 20 mg/kg qd administered through oral gavage for 30 days (reference value: 35 +/- 4.3 IU/L); assay type: toxicity, organism-based; conditions: in vivo, 720 h
Mus musculus [7] = experiment: Hepatotoxicity in ICR mouse assessed as aspartate aminotransferase levels in serum at 20 mg/kg qd administered through oral gavage for 30 days (reference value: 133.1 +/- 13.1 IU/L); assay type: toxicity, organism-based; conditions: in vivo, 720 h
Mus musculus [8] = experiment: Hepatotoxicity in ICR mouse assessed as total bilirubin levels in serum at 20 mg/kg qd administered through oral gavage for 30 days (reference value: 4.1 +/- 0.4 IU/L); assay type: toxicity, organism-based; conditions: in vivo, 720 h
[9] = biological target: T1, Free fatty acid receptor 1; experiment: Agonist activity at human FFA1 receptor expressed in CHO cells assessed as Ca2+ influx by FLIPR assay; assay type: functional, cell-based
Summary of the method: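 Ca2+ flux assay in CHO cells stably expressing human FFA1: seeded at 15K/well and grown 16 h, then Fluo 4-AM loaded 1 h at 37 °C with probenecid and fatty acid-free BSA. Compounds tested at various concentrations. Response normalized to vehicle (0%) and 10 µM γ-linolenic acid (100%). EC50 from concentration–response fitting, mean of three determinations.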

Mus musculus [10] = experiment: Toxicity in overnight fasted ICR mouse assessed as hypoglycemic effect at 15 mg/kg, po after 30 to 120 mins […]; assay type: organism-based; conditions: in vivo
Summary of the method: (§4)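 Fasting hypoglycemia test without a glucose load: male ICR mice, 10 weeks old, fasted overnight, 3 groups of n = 6. Single oral dose of 60 mg/kg test compound, 15 mg/kg glibenclamide or 0.5% CMC-Na vehicle. Tail-vein blood glucose measured by test strip at 0, 30, 60, 90, 120 and 180 min. Mean ± SEM.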

Mus musculus [11] = experiment: Antidiabetic activity in overnight fasted ICR mouse assessed as decrease in plasma glucose AUC at […], po administered 30 mins prior to glucose challenge measured after 15 to 120 mins by OGTT method; assay type: functional, organism-based; summary of the method: as §2
Mus musculus [12] = experiment: Antidiabetic activity in overnight fasted po dosed ICR mouse assessed as decrease in blood glucose level administered 30 mins prior to glucose challenge measured after 15 to 120 mins by OGTT method; assay type: functional, organism-based; summary of the method: as §2
Mus musculus [13] = experiment: Antidiabetic activity in overnight fasted ICR mouse assessed as decrease in blood glucose level at 60 mg/kg, po administered 30 mins prior to glucose challenge measured after 60 mins by OGTT method; assay type: functional, organism-based
Summary of the method: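 Dose–response OGTT in male ICR mice, 10 weeks old, fasted 12 h, 5 groups of n = 6. Oral doses of 10, 30 or 60 mg/kg, or reference at 20 mg/kg, in 0.5% CMC-Na. Glucose (30%, 3 g/kg) given orally 30 min after dosing. Tail-blood glucose read by test strip at -30, 0, 15, 30, 45, 60 and 120 min. Mean ± SEM.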

Mus musculus [14] = experiment: Toxicity in overnight fasted ICR mouse assessed as hypoglycemic effect at 60 mg/kg, po after 30 to 120 mins […]; assay type: organism-based; conditions: in vivo; summary of the method: as §4
Mus musculus [15] = experiment: Antihyperglycemic activity in overnight fasted STZ-induced type 2 dibetic C57BL/6 mouse assessed as decrease in blood glucose level at 30 mg/kg, po administered 30 mins prior to glucose challenge measured after 15 to 120 mins by OGTT method; assay type: functional, organism-based; summary of the method: as §3
Mus musculus [16] = experiment: Hepatotoxicity in ICR mouse assessed as alanine aminotransferase levels in serum at 30 mg/kg qd administered through oral gavage for 30 days (reference value: 35 +/- 4.3 IU/L); assay type: toxicity, organism-based; conditions: in vivo, 720 h
Mus musculus [17] = experiment: Hepatotoxicity in ICR mouse assessed as aspartate aminotransferase levels in serum at 30 mg/kg qd administered through oral gavage for 30 days (reference value: 133.1 +/- 13.1 IU/L); assay type: toxicity, organism-based; conditions: in vivo, 720 h
Mus musculus [18] = experiment: Hepatotoxicity in ICR mouse assessed as total bilirubin levels in serum at 30 mg/kg qd administered through oral gavage for 30 days (reference value: 4.1 +/- 0.4 IU/L); assay type: toxicity, organism-based; conditions: in vivo, 720 h

T1 sequence (O14842 whole entry): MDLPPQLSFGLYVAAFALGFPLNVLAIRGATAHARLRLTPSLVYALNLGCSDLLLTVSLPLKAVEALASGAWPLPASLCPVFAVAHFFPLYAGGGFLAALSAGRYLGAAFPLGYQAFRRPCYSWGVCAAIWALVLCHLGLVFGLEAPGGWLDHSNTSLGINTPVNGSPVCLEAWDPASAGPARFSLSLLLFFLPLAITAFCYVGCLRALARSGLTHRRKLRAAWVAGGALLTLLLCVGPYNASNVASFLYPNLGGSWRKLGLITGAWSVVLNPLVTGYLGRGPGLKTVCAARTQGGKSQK

| SMILES | Activity [1] | Activity [2] | also measured |
| --- | --- | --- | --- |
| Cc1nc(-c2ccccc2)sc1COc1ccc2c(c1)OCC2CC(=O)O (stereo not drawn) | 67.4% | 54.8% | Activity (Mus musculus [3]): Active |
| COc1cc(OC)cc(-c2nc(C)c(COc3ccc4c(c3)OCC4CC(=O)O)s2)c1 (stereo not drawn) | – | 17.5% | – |
| Cc1cc(OCCCS(C)(=O)=O)cc(C)c1-c1cccc(COc2ccc3c(c2)OC[C@H]3CC(=O)O)c1 [FASIGLIFAM] | – | – | Activity (Mus musculus [4]): Active; Activity (Mus musculus [5]): Active; Activity (Mus musculus [6]): 48.3 IU/L; Activity (Mus musculus [7]): 181.1 IU/L; Activity (Mus musculus [8]): 4 IU/L |
| O=C(O)CC1COc2cc(OCc3ncc(-c4ccccc4)o3)ccc21 (stereo not drawn) | 10.2% | 2.34% | – |
| O=C(O)CC1COc2cc(OCc3nnc(-c4ccccc4)o3)ccc21 (stereo not drawn) | 6.31% | 1.54% | – |
| COc1ccc(-c2nc(C)c(COc3ccc4c(c3)OCC4CC(=O)O)s2)cc1 (stereo not drawn) | – | 46.8% | pEC50 [9]: 6.91 |
| Cc1nc(-c2cccc(Cl)c2)sc1COc1ccc2c(c1)OCC2CC(=O)O (stereo not drawn) | – | 43% | pEC50 [9]: 6.86 |
| COc1ccc(Cl)cc1C(=O)NCCc1ccc(S(=O)(=O)NC(=O)NC2CCCCC2)cc1 [GLYBURIDE] | – | – | Activity (Mus musculus [10]): Toxic |
| Cc1cc(COc2ccc3c(c2)OCC3CC(=O)O)nn1-c1ccccc1 (stereo not drawn) | 1.23% | 0.98% | – |
| O=C(O)CC1COc2cc(OCc3csc(-c4ccccc4)n3)ccc21 (stereo not drawn) | 5.67% | 0.15% | – |
| Cc1nc(-c2ccc(F)cc2)sc1COc1ccc2c(c1)OCC2CC(=O)O (stereo not drawn) | – | 61.6% | pEC50 [9]: 7.31; Activity (Mus musculus [3]): Active; Activity (Mus musculus [11]): Active; Activity (Mus musculus [12]): Dose-dependent effect; Activity (Mus musculus [13]): Active; Activity (Mus musculus [14]): Non-toxic; Activity (Mus musculus [15]): Active; Activity (Mus musculus [16]): 37.5 IU/L; Activity (Mus musculus [17]): 141.8 IU/L; Activity (Mus musculus [18]): 4 IU/L |
| O=C(O)CC1COc2cc(OCc3nc(-c4ccccc4)cs3)ccc21 (stereo not drawn) | 0.23% | 0.16% | – |
| Cc1ccccc1-c1nc(C)c(COc2ccc3c(c2)OCC3CC(=O)O)s1 (stereo not drawn) | – | 10.7% | – |
| Cc1cccc(-c2nc(C)c(COc3ccc4c(c3)OCC4CC(=O)O)s2)c1 (stereo not drawn) | – | 47.2% | pEC50 [9]: 6.93 |
| O=C(O)CC1COc2cc(OCc3cc(-c4ccccc4)on3)ccc21 (stereo not drawn) | 1.67% | 0.84% | – |
| Cc1nc(-c2cccc(C(F)(F)F)c2)sc1COc1ccc2c(c1)OCC2CC(=O)O (stereo not drawn) | – | 35.7% | – |
| Cc1nc(-c2ccc(C(F)(F)F)cc2)sc1COc1ccc2c(c1)OCC2CC(=O)O (stereo not drawn) | – | 50.4% | pEC50 [9]: 7.01 |

| SMILES | Activity [1] | Activity [2] | also measured |
| --- | --- | --- | --- |
| Cc1nc(-c2cc3ccccc3o2)sc1COc1ccc2c(c1)OCC2CC(=O)O (stereo not drawn) | – | 14.8% | – |
| Cc1nc(-c2ccccc2Cl)sc1COc1ccc2c(c1)OCC2CC(=O)O (stereo not drawn) | – | 12.4% | – |
| Cc1nc(-c2cccc3ccccc23)sc1COc1ccc2c(c1)OCC2CC(=O)O (stereo not drawn) | – | 8.53% | – |
| Cc1nc(-c2cccc(F)c2)sc1COc1ccc2c(c1)OCC2CC(=O)O (stereo not drawn) | – | 56.9% | pEC50 [9]: 7.19; Activity (Mus musculus [3]): Active; Activity (Mus musculus [11]): Active |
| Cc1nc(-c2ccccc2F)sc1COc1ccc2c(c1)OCC2CC(=O)O (stereo not drawn) | – | 25.8% | – |
| Cc1nc(-c2cccs2)sc1COc1ccc2c(c1)OCC2CC(=O)O (stereo not drawn) | – | 35.1% | – |
| Cc1nc(-c2ccc(Cl)cc2)sc1COc1ccc2c(c1)OCC2CC(=O)O (stereo not drawn) | – | 53.4% | pEC50 [9]: 7.07; Activity (Mus musculus [3]): Active; Activity (Mus musculus [11]): Active |
| Cc1nc(-c2ccsc2)sc1COc1ccc2c(c1)OCC2CC(=O)O (stereo not drawn) | – | 56.5% | pEC50 [9]: 7.16; Activity (Mus musculus [3]): Active |
| COc1cc(-c2nc(C)c(COc3ccc4c(c3)OCC4CC(=O)O)s2)cc(OC)c1OC (stereo not drawn) | – | 7.47% | – |
| Cc1nc(-c2ccccc2)oc1COc1ccc2c(c1)OCC2CC(=O)O (stereo not drawn) | 21.2% | 7.15% | – |
| O=C(O)CC1COc2cc(OCc3nnc(-c4ccccc4)s3)ccc21 (stereo not drawn) | 13.7% | 3.36% | – |
| O=C(O)CC1COc2cc(OCc3ncc(-c4ccccc4)s3)ccc21 (stereo not drawn) | 19.8% | 5.26% | – |
| Cc1nc(-c2ccccc2C(F)(F)F)sc1COc1ccc2c(c1)OCC2CC(=O)O (stereo not drawn) | – | 7.76% | – |
| Cc1nc(-c2ccc(Cl)s2)sc1COc1ccc2c(c1)OCC2CC(=O)O (stereo not drawn) | – | 8.34% | – |
| Cc1ccc(-c2nc(C)c(COc3ccc4c(c3)OCC4CC(=O)O)s2)cc1 (stereo not drawn) | – | 54.9% | pEC50 [9]: 7.13; Activity (Mus musculus [3]): Active; Activity (Mus musculus [11]): Active |
| O=C(O)CC1COc2cc(OCc3cn(-c4ccccc4)nn3)ccc21 (stereo not drawn) | 0.89% | – | – |
